Experimental data: ChEMBL document CHEMBL2434932, “Design, synthesis and biological evaluation of a novel class of potent TGR5 agonists based on a 4-phenyl pyridine scaffold” (Eur J Med Chem, 2013)
Active and inactive are the calls of the source. The rule behind the calls is not given here.

Assays:
[1] = target: T1, G-protein coupled bile acid receptor 1 (Homo sapiens, UniProt Q8TDU6); experiment: Agonist activity at human TGR5 expressed in HEK293 cells assessed CRE-induced luciferase activity after 5.5 hrs by reporter gene assay; format: functional, cell-based
T1 sequence (Q8TDU6 whole entry): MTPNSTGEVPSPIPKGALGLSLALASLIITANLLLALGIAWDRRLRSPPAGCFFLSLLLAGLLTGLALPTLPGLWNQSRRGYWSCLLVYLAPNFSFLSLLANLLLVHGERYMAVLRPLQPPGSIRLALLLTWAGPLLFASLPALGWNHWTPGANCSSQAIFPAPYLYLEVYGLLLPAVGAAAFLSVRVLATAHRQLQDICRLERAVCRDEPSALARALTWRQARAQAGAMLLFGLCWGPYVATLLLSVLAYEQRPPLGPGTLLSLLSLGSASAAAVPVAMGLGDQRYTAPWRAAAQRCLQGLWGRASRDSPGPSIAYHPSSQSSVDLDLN

[2] = target: T2, G-protein coupled bile acid receptor 1 (Mus musculus) (UniProt Q80SS6); experiment: Agonist activity at mouse TGR5 expressed in HEK293 cells assessed CRE-induced luciferase activity after 5.5 hrs by reporter gene assay relative to control; format: functional, cell-based; set-up: concentration or dose not given beside the values
T2 sequence (whole entry): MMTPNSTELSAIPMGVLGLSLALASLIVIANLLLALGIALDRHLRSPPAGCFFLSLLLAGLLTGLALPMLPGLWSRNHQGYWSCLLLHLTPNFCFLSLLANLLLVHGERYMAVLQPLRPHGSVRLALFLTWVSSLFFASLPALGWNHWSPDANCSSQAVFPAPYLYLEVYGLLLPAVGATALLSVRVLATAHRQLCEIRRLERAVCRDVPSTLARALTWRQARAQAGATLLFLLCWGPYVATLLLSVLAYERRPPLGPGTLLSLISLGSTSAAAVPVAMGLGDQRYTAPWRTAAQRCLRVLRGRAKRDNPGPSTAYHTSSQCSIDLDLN
How it was run: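 HEK293 cells were stably transfected with a human or mouse TGR5 expression plasmid plus a CRE-driven luciferase reporter (pGL4.29). Cells were seeded and incubated overnight in DMEM with 10% FBS at 37 °C in 5% CO2, then exposed in fresh medium to a range of test concentrations. Luciferase read-out. Max effect % was scaled from DMSO vehicle (0%) to the INT-777 reference (100%). EC50 was taken from at least two independent experiments at eight concentrations each, mean ± SD.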

[3] = target: T3, G-protein coupled bile acid receptor 1 (Mus musculus, UniProt Q80SS6); experiment: Agonist activity at mouse TGR5 expressed in HEK293 cells assessed CRE-induced luciferase activity after 5.5 hrs by reporter gene assay; format: functional, cell-based
T3 sequence (Q80SS6 whole entry): T2 sequence (whole entry)
How it was run: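 HEK293 cells were stably transfected with a human or mouse TGR5 expression plasmid plus a CRE-driven luciferase reporter (pGL4.29). Cells were seeded and incubated overnight in DMEM with 10% FBS at 37 °C in 5% CO2, then exposed in fresh medium to a range of test concentrations. Luciferase read-out. EC50 was taken from at least two independent experiments at eight concentrations each, mean ± SD.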

[4] = target: T4, G-protein coupled bile acid receptor 1 (Homo sapiens) (UniProt Q8TDU6); experiment: Agonist activity at human TGR5 expressed in HEK293 cells assessed CRE-induced luciferase activity at 10 uM after 5.5 hrs by reporter gene assay; format: functional, cell-based
T4 sequence (whole entry): T1 sequence (Q8TDU6 whole entry)

[5] = Clearance in Sprague-Dawley rat at 5 mg/kg, po; format: ADME, organism-based; set-up: dose 5 mg/kg, route oral; conditions: in vivo
How it was run: (§1)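 Male SD rats, n = 6 per group, dosed orally at 5 mg/kg as a 0.25% CMC-Na formulation. PK parameters were derived by non-compartmental analysis and are reported as mean ± SD.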

[6] = Half life in Sprague-Dawley rat at 5 mg/kg, po; format: ADME, organism-based; set-up: dose 5 mg/kg, route oral; conditions: in vivo; how it was run: as §1
Mus musculus [7] = experiment: Toxicity in oral glucose loaded ICR mouse assessed as effect on size of the gallbladder at 50 mg/kg, po; format: organism-based; set-up: dose 50 mg/kg, route oral; conditions: in vivo
How it was run: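 Male ICR mice from the OGTT (oral dose 50 mg/kg in 0.25% CMC, n = 7–8 per group) were re-fed for 2 h after the test. The gallbladders were then ligated and removed. Gallbladder size was measured by vernier caliper. Bile weight was taken as the gross weight of gallbladder with bile minus the net gallbladder weight.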

[8] = AUC (0 to infinity) in Sprague-Dawley rat at 5 mg/kg, po; format: ADME, organism-based; set-up: dose 5 mg/kg, route oral, time infinity; conditions: plasma; how it was run: as §1
[9] = MRT (0 to infinity) in Sprague-Dawley rat at 5 mg/kg, po; format: ADME, organism-based; set-up: dose 5 mg/kg, route oral; conditions: in vivo; how it was run: as §1
Mus musculus [10] = experiment: Antidiabetic activity in oral glucose loaded ICR mouse assessed as reduction of blood glucose AUC (0 to 120 mins) at 50 mg/kg, po; format: functional, organism-based; set-up: dose 50 mg/kg
How it was run: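 Male ICR mice were fasted overnight and dosed orally at 50 mg/kg in 0.25% CMC vehicle (n = 7–8 per group), 30 min before an oral glucose load of 4 g/kg. Tail-clip blood glucose was measured before dosing and at 0, 15, 30, 60 and 120 min after the load. AUC0–120 min was calculated by the trapezoidal rule using each animal's 0-min glucose as its baseline.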

[11] = AUC (0 to t) in Sprague-Dawley rat at 5 mg/kg, po; format: ADME, organism-based; set-up: dose 5 mg/kg, route oral; conditions: plasma; how it was run: as §1
[12] = MRT (0 to t) in Sprague-Dawley rat at 5 mg/kg, po; format: ADME, organism-based; set-up: dose 5 mg/kg, route oral; conditions: in vivo; how it was run: as §1
[13] = Cmax in Sprague-Dawley rat at 5 mg/kg, po; format: ADME, organism-based; set-up: dose 5 mg/kg, route oral; conditions: in vivo; how it was run: as §1
[14] = Tmax in Sprague-Dawley rat at 5 mg/kg, po; format: ADME, organism-based; set-up: dose 5 mg/kg, route oral; conditions: in vivo; how it was run: as §1

| Compound | EC50 [1] [nM] | Activity [2] [%] | EC50 [3] [nM] | also measured |
| --- | --- | --- | --- | --- |
| O=C(c1ccoc1)N(Cc1cc(C(F)(F)F)cc(C(F)(F)F)c1)Cc1cnccc1-c1ccccc1 | 320 |  |  |  |
| CCC(c1cc(C(F)(F)F)cc(C(F)(F)F)c1)N(Cc1cnccc1-c1ccccc1)C(=O)c1ccco1 (racemic) | 1230 |  |  |  |
| CCC(NCc1cnccc1-c1ccccc1F)c1cc(C(F)(F)F)cc(C(F)(F)F)c1 (racemic) | 384 |  |  |  |
| Fc1ccccc1-c1ccncc1CNCc1cc(C(F)(F)F)cc(C(F)(F)F)c1 | 458 |  |  |  |
| CC[C@H]1[C@@H](O)[C@@H]2[C@H](C[C@H](O)[C@]3(C)[C@@H]([C@H](C)C[C@H](C)C(=O)O)CC[C@@H]23)[C@@]2(C)CC[C@@H](O)C[C@@H]12 |  | 100 |  |  |
| O=C(c1ccccc1)N(Cc1cnccc1-c1ccccc1F)S(=O)(=O)c1cc(C(F)(F)F)cc(C(F)(F)F)c1 | 31 | 144 | 850 |  |
| O=C(c1ccncc1)N(Cc1cc(C(F)(F)F)cc(C(F)(F)F)c1)Cc1cnccc1-c1ccccc1 | 4080 |  |  |  |
| O=S(=O)(c1cc(C(F)(F)F)cc(C(F)(F)F)c1)N(Cc1ccccc1)Cc1cnccc1-c1ccccc1F | 2100 |  |  |  |
| N#CC(NCc1cnccc1-c1c(F)cccc1F)c1cc(C(F)(F)F)cc(C(F)(F)F)c1 (racemic) | 51 | 123 | 100 |  |
| CC(NCc1cnccc1-c1ccccc1F)c1cc(C(F)(F)F)cc(C(F)(F)F)c1 (racemic) | 204 | 117 | 2040 |  |
| O=C(O)C(NCc1cnccc1-c1ccccc1F)c1cc(C(F)(F)F)cc(C(F)(F)F)c1 (stereo unspecified) |  |  |  | Activity [4]: 16% |
| O=C(c1ccsc1)N(Cc1cc(C(F)(F)F)cc(C(F)(F)F)c1)Cc1cnccc1-c1ccccc1 | 120 | 111 | 230 |  |
| O=C1COc2nccc(-c3ccccc3F)c2CN1Cc1cc(C(F)(F)F)cc(C(F)(F)F)c1 |  | 130 |  |  |
| O=S(=O)(NCc1cnccc1-c1c(F)cccc1F)c1cc(C(F)(F)F)cc(C(F)(F)F)c1 | 62 | 123 | 550 |  |
| CC(c1cc(C(F)(F)F)cc(C(F)(F)F)c1)N(Cc1cnccc1-c1ccccc1)C(=O)c1ccco1 (racemic) | 310 | 119 | 1180 |  |
| COC(=O)C(NCc1cnccc1-c1ccccc1F)c1cc(C(F)(F)F)cc(C(F)(F)F)c1 (stereo unspecified) | 440 |  |  |  |
| CCC(=O)N(Cc1cc(C(F)(F)F)cc(C(F)(F)F)c1)Cc1cnccc1-c1ccccc1 | 1270 |  |  |  |
| CC(=O)N(Cc1cc(C(F)(F)F)cc(C(F)(F)F)c1)Cc1cnccc1-c1ccccc1 | 910 |  |  |  |
| FC(F)(F)c1cc(CNCc2cnccc2-c2ccccc2)cc(C(F)(F)F)c1 | 580 |  |  |  |

| Compound | EC50 [1] [nM] | Activity [2] [%] | EC50 [3] [nM] | also measured |
| --- | --- | --- | --- | --- |
| N#CC(NCc1cnccc1-c1ccccc1)c1cc(C(F)(F)F)cc(C(F)(F)F)c1 (racemic) | 61 | 120 | 370 |  |
| O=C(c1ccccc1)N(Cc1cc(C(F)(F)F)cc(C(F)(F)F)c1)Cc1cnccc1-c1ccccc1 | 350 |  |  |  |
| N#CC(NCc1cnccc1-c1ccccc1F)c1cc(C(F)(F)F)cc(C(F)(F)F)c1 (racemic) | 35 | 121 | 150 | CL/F [5]: 1520 mL/min/kg; half-life [6]: 2.3 h; Activity (Mus musculus [7]): Non-toxic; AUC(0-inf) [8]: 55 ng·h/mL; MRT inf [9]: 3.6 h; Activity (Mus musculus [10]): inactive; AUC(0-t) [11]: 49.1 ng·h/mL; MRT last [12]: 2.6 h; Cmax [13]: 16.3 ng/mL; Tmax [14]: 1.9 h |
| O=S(=O)(NCc1c(-c2ccccc2F)ccnc1-c1ccccc1)c1cc(C(F)(F)F)cc(C(F)(F)F)c1 |  |  |  | Activity [4]: 18% |
| O=C(c1ccco1)N(Cc1cc(C(F)(F)F)cc(C(F)(F)F)c1)Cc1cnccc1-c1ccccc1 | 470 |  |  |  |
| O=C(c1ccco1)N(Cc1cnccc1-c1ccccc1F)S(=O)(=O)c1cc(C(F)(F)F)cc(C(F)(F)F)c1 | 32 | 139 | 910 |  |
| CCCN(Cc1cnccc1-c1ccccc1F)C(C#N)c1cc(C(F)(F)F)cc(C(F)(F)F)c1 (racemic) | 466 |  |  |  |
| O=C(C1CCCCC1)N(Cc1cc(C(F)(F)F)cc(C(F)(F)F)c1)Cc1cnccc1-c1ccccc1 |  |  |  | Activity [4]: 19% |
| O=S(=O)(NCc1c(-c2ccccc2F)ccnc1Cl)c1cc(C(F)(F)F)cc(C(F)(F)F)c1 | 406 |  |  |  |
| O=C(c1ccc(Cl)cc1)N(Cc1cc(C(F)(F)F)cc(C(F)(F)F)c1)Cc1cnccc1-c1ccccc1 | 7430 |  |  |  |
| NCc1cnccc1-c1ccccc1F |  |  |  | Activity [4]: 1% |
| O=S(=O)(NCc1cnccc1-c1ccccc1F)c1cc(C(F)(F)F)cc(C(F)(F)F)c1 | 63 | 148 | 820 |  |
| CCOc1nccc(-c2ccccc2F)c1CNS(=O)(=O)c1cc(C(F)(F)F)cc(C(F)(F)F)c1 |  |  |  | Activity [4]: 18% |
| N#CC(c1cc(C(F)(F)F)cc(C(F)(F)F)c1)N(Cc1ccco1)Cc1cnccc1-c1ccccc1F (racemic) | 892 |  |  |  |
| O=C(c1ccsc1)N(Cc1cnccc1-c1ccccc1F)S(=O)(=O)c1cc(C(F)(F)F)cc(C(F)(F)F)c1 | 53 | 146 | 1090 |  |
| O=C(c1ccco1)N(Cc1cc(C(F)(F)F)cc(C(F)(F)F)c1)Cc1cnccc1-c1ccccc1F | 500 |  |  |  |
| O=C(c1cccs1)N(Cc1cc(C(F)(F)F)cc(C(F)(F)F)c1)Cc1cnccc1-c1ccccc1 | 260 | 127 | 300 |  |
| O=C(NCc1cnccc1-c1ccccc1F)c1cc(C(F)(F)F)cc(C(F)(F)F)c1 |  |  |  | Activity [4]: 46% |
